According to PMC11651071 (International Journal of Nanomedicine, 2024):

How the values were obtained:
[1] = test system: Hela cells xenograft tumor; experiment: In vivo anti-tumor effect, subcutaneous xenograft model using Hela cells; parameters: species or system nude mice; conditions: for Body weight of nude mice during treatment: CU, CA7, CA7-LP 50 mg/kg, DDP-INJ 3.5 mg/kg, i.p. every 2 days for 14 days; for Tumor cell infiltration in kidneys and livers (H&E): after treatment
Summary of the method: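 Female BALB/c immunodeficient mice (4 w, 15–16 g) received 3.5×10^7 HeLa cells in 100 µL PBS s.c. near the right scapula. At ~100 mm³, mice were randomised into five groups (n = 5): saline, test articles at 50 mg/kg, or cisplatin injection at 3.5 mg/kg. Dosing was i.p. every 2 days for 14 days. Tumour volume (V = 1/2·ab²) and body weight were tracked; tumours were then weighed and organs formalin-fixed for H&E, with tumour Ki67 immunohistochemistry.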

Hela cells [2] = experiment: Cell apoptosis detection; format: cell-based; conditions: 24 h
Hela cells [3] = experiment: Cell viability assay; format: cell-based; conditions: 24 h
Summary of the method: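 MTT assay: HeLa cells at 4.5×10^3 cells/well were allowed to adhere for 24 h, then exposed to gradient concentrations for 24, 48 or 72 h, with 0.1% DMSO as negative control. MTT was added for 3.5 h at 37°C, and formazan was dissolved in DMSO and read at 490 nm. Inhibition rate = [1 − (ODsample − ODblank)/(ODcontrol − ODblank)] × 100%. Mean ± SD, ≥3 independent experiments.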

Hela cells [4] = experiment: Cell cycle assay; format: cell-based; conditions: 24 h
Summary of the method: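 HeLa cells (DMEM, 10% FBS) were seeded at 5.5×10^5 cells/well in 6-well plates and treated in DMEM for 24 h. Collected cells were fixed by dropwise 70% ethanol and held at −20°C for 24 h. They were washed twice in chilled PBS, stained with PI buffer for 30 min at room temperature in the dark, and analysed by flow cytometry. Mean ± SD, ≥3 independent experiments.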

Hela cells [5] = experiment: Wound healing assay; format: cell-based; conditions: 24 h, serum-free DMEM
Summary of the method: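 Scratch assay: a confluent HeLa monolayer (9×10^5 cells/well, 6-well plates) was scraped with a 200 µL pipette tip and washed twice with PBS. Treatments were added in serum-free DMEM and plates kept at 37°C, 5% CO2. Wound closure was imaged by microscope at 0 and 24 h.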

[6] = 50 mg/kg intraperitoneally every 2 days for 14 days

How did the Tumor inhibition rate [1, 6] turn out when `COc1cc(/C=C/C(=O)CC(=O)/C=C/c2ccc(O)c(OC)c2)ccc1O` [CU, Curcumin] was run?
Its Tumor inhibition rate is 28.58 ± 8.04%.

And the Tumor weight [1, 6]?
Its Tumor weight is 0.49 ± 0.06 g.

And the “Body weight of nude mice during treatment” value [1]?
Its value is “remained stable”.

And the “Tumor cell infiltration in kidneys and livers (H&E)” value [1]?
Its value is “present in small amounts”.

What about the Total apoptosis rate (Hela cells [2]; 2.5 μM) of the same compound?
The Total apoptosis rate was 7.29 ± 1.64%.

What about the Total apoptosis rate (Hela cells [2]; 5 μM) of the same compound?
Its Total apoptosis rate is 11.64 ± 3.19%.

What about the Total apoptosis rate (Hela cells [2]; 10 μM) of the same compound?
Its Total apoptosis rate is 17.60 ± 3.39%.

And the Maximum inhibition rate (Hela cells [3])?
The Maximum inhibition rate was 5.77 ± 2.40%.

And the “Proportion of the G2/M phase” value (Hela cells [4]; 2.5 μM)?
Its value is 17.84 ± 1.07%.

And the “Proportion of the G2/M phase” value (Hela cells [4]; 5 μM)?
The value was 20.46 ± 2.44%.

And the “Proportion of the G2/M phase” value (Hela cells [4]; 10 μM)?
The value was 22.78 ± 3.60%.

What about the Migration rate (Hela cells [5]) of the same compound?
The Migration rate was 42.12 ± 3.06%.

What does the source list for `N.N.[Cl][Pt][Cl]` [DDP-INJ, Cisplatin]?
Body weight of nude mice during treatment [1]: notable decrease in body weight; Mortality of nude mice ([1]; DDP-INJ 3.5 mg/kg i.p., as the number of administrations increased): some mice dying; Tumor cell infiltration in kidneys and livers (H&E) [1]: absent; Total apoptosis rate (Hela cells [2]; 2.5 μM): 11.57 ± 1.16%; Total apoptosis rate (Hela cells [2]; 5 μM): 23.73 ± 2.30%; Total apoptosis rate (Hela cells [2]; 10 μM): 32.17 ± 3.68%; Change of cell cycle distribution (Hela cells [4]): increase in the S phase and a decrease in G2/M phase
